Where “and” joins values, the source holds several entries; their conditions need not be identical. Equal values may be shown once. Entries after “also recorded” stand apart in the source; their conditions may differ.
Assays:
[1] = Venglustat plasma pharmacokinetics, LEAP trial; assay type: in vivo, human; settings: for plasma venglustat concentration, mean (SD): 10 patients (Patient 9 excluded); for plasma venglustat concentration, Patient 9: single patient with low exposure
Summary of the method: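 Plasma sampled on Day 1 pre-dose and at 1, 2, 4, 8 and 24 h. Further samples taken 2–4 h post-dose at Weeks 4, 26 and 52, and pre-dose at Weeks 12 and 39. Oral test compound 15 mg once daily. […] Values below LLOQ entered as 0.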

[2] = Venglustat CSF pharmacokinetics, LEAP trial; assay type: in vivo, human; settings: for CSF venglustat concentration, mean (SD): 10 patients (Patient 9 excluded); for CSF venglustat concentration, Patient 9: single patient with low exposure
Summary of the method: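 CSF for drug levels collected pre-dose on Day 1 and 2–4 h post-dose at Weeks 4, 26 and 52 (reported as ~4 h), while on oral test compound 15 mg once daily. Concentrations summarised descriptively, with one patient excluded from summary statistics. Values below LLOQ entered as 0.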

[3] = tested on: monosialodihexosylganglioside; assay: Monosialodihexosylganglioside in CSF; assay type: in vivo, human; settings: Weeks 4, 26 and 52; measurable at baseline in eight of 11 patients
Summary of the method: (§1)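 Exploratory CSF biomarkers quantified in CSF taken by lumbar puncture at baseline and Weeks 1, 4, 26 and 52. Adults with GD3 received oral test compound 15 mg once daily plus maintenance IV enzyme replacement for 52 weeks.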

ceramide = assay: Ceramide in CSF; assay type: in vivo, human; settings: baseline and throughout the study
Summary of the method: as §1

adults with GD3 [4] = assay: Horizontal and vertical saccadic eye movements; assay type: in vivo, human; settings: after 1 year; horizontal or vertical velocity and amplitude
Summary of the method: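 Horizontal and vertical saccades recorded non-invasively and assessed by a central reader. Eye-position and target traces were filtered to give eye velocity. Saccades were detected by velocity criteria, and amplitude, duration and peak velocity were derived. Patients took oral test compound 15 mg once daily on top of maintenance IV enzyme replacement for 1 year.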

adults with GD3 [5] = assay: Ataxia, Scale for Assessment and Rating of Ataxia; assay type: in vivo, human
adults with GD3 [6] = assay: Trail Making Test; assay type: in vivo, human
Summary of the method: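 Neurocognition measured with the Trail Making Test: Part A (timed visual search and psychomotor speed) and Part B (set-shifting, executive component). Trail B minus Trail A time was derived to remove graphomotor and visual-scanning variance. Baseline versus Week 52 under oral test compound 15 mg once daily plus maintenance IV enzyme replacement.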

adults with GD3 [7] = assay: Brain volumetric MRI, tensor-based morphometry; assay type: in vivo, human
Summary of the method: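 MRI of brain and brainstem (at least T1 and T2) at baseline, Week 26 and Week 52 on 1.5 or 3 T scanners, read centrally by a reviewer blinded to patient and time point. FreeSurfer parcellation. Tensor-based morphometry: symmetric log-demons registration of baseline/follow-up pairs with a cross-correlation metric. The Jacobian determinant integrated over each region gives the rate of volume change.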

adults with GD3 [8] = assay: Resting functional MRI connectivity; assay type: in vivo, human
Summary of the method: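 Resting-state BOLD fMRI at baseline, Week 26 and Week 52, analysed centrally and blinded. Regions of interest came from FreeSurfer segmentation masks, using parcellation of the baseline high-resolution 3D-T1 image. Full and partial connectivity were computed between resting-state networks 1, 2, 3, 6, 7 and 8 using published template maps.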

adults with GD3 [9] = assay: Systemic manifestations of GD; assay type: in vivo, human
Summary of the method: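 Haemoglobin, platelet count, and liver and spleen volumes assessed per standard clinical practice over 1 year of daily oral test compound 15 mg plus maintenance IV enzyme replacement. Bone mineral density measured by DXA; bone marrow burden scored from lumbar spine and femur MRI. Lung function followed ATS standards: spirometry (FVC, FEV₁), total lung capacity and carbon monoxide diffusing capacity.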

adults with GD3 [10] = assay: Safety and tolerability, LEAP trial; assay type: in vivo, human; settings: 1 year, 11 patients
Summary of the method: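 Open-label, single-arm study at six centres: 11 adults with GD3 took oral test compound 15 mg once daily with maintenance IV imiglucerase every 2 weeks (stable doses 38.5–125 U/kg). Safety and tolerability were assessed over 52 weeks. No pre-specified statistical testing.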

plasma glucosylceramide = settings: cited from earlier work
CYP3A = settings: no reference given; cited from earlier work
[11] = tested on: glucosylceramide synthase; settings: cited from earlier work
[12] = Week 4, ~4 h post-dose, 15 mg once daily
[13] = Week 26, ~4 h post-dose, 15 mg once daily
[14] = Week 52, ~4 h post-dose, 15 mg once daily
[15] = after 1 year, patient with low venglustat exposure
[16] = venglustat in combination with imiglucerase

With CC(C)(NC(=O)O[C@@H]1CN2CCC1CC2)c1csc(-c2ccc(F)cc2)n1 [Venglustat] the “accumulation in plasma after once-daily dosing versus Day 1” value ([1]; 4 h post-dose plasma concentrations, 15 mg once daily) was ~2 fold, the “plasma venglustat concentration, mean (SD)” value ([1]; Day 1, ~4 h post-dose, 15 mg once daily) was 48 (17.5) ng/ml and the “plasma venglustat concentration, mean (SD)” value [1, 12] was 116 (48.1) ng/ml. The “plasma venglustat concentration, Patient 9” value ([1]; Week 4) was 102 ng/mL, the “plasma venglustat concentration, mean (SD)” value [1, 13] was 120 (40.1) ng/ml and the “plasma venglustat concentration, Patient 9” value ([1]; Week 26) was 53.3 ng/mL. For the same compound, the “plasma venglustat concentration, mean (SD)” value [1, 14] was 114 (65.8) ng/ml, the “plasma venglustat concentration, Patient 9” value ([1]; Week 52) was “undetectable” and the AUC(0-t) ([1]; human, plasma, po, 15 mg) was 851 ng·h/mL. For the same compound, the Cmax ([1]; human, plasma, po, 15 mg) was 58.1 ng/mL, the Tmax ([1]; human, plasma, po, 15 mg) was 2 h and the “steady state reached (plasma)” value ([1]; mean plasma concentrations, Patient 9 excluded, 15 mg once daily) was ≤ 4 Week. For the same compound, the “CSF venglustat concentration, mean (SD)” value [2, 12] was 6.63 (2.42) ng/ml, the “CSF venglustat concentration, Patient 9” value ([2]; Week 4) was 3.05 ng/mL and the “CSF venglustat concentration, mean (SD)” value [2, 13] was 6.77 (1.96) ng/ml. For the same compound, the “CSF venglustat concentration, Patient 9” value ([2]; Week 26) was 1.77 ng/mL, the “CSF venglustat concentration, mean (SD)” value [2, 14] was 6.14 (3.44) ng/ml and the “CSF venglustat concentration, Patient 9” value ([2]; Week 52) was “undetectable”. For the same compound, the “steady state reached (CSF)” value ([2]; mean CSF concentrations, Patient 9 excluded, 15 mg once daily) was ≤ 4 Week, the “crossing of the blood–brain barrier” value ([2]; venglustat detectable in CSF 4 h post dose over 1 year (excluding Patient 9)) was “crossed the blood–brain barrier” and the “monosialodihexosylganglioside in CSF on treatment” value [3] was “undetectable in all CSF samples”. The “ceramide concentrations in CSF” value (ceramide) was “within reference ranges”, the “treatment effect on saccadic eye movements” value (adults with GD3 [4]) was “no clear evidence of a treatment effect” and the “total modified SARA score at Week 52, mean” value (adults with GD3 [5]; 11 patients, baseline mean 2.68, scale 0–32) was 1.55. The “total modified SARA score, mean change from baseline” value (adults with GD3 [5]; Week 52, 95% CI: −2.06 to −0.21) was −1.14 points, the “patients with slightly improved total modified SARA score” value (adults with GD3 [5]; baseline to Week 52, 11 patients) was “nine patients; also recorded: nine of 11” and the “time to complete TMT Trail A at Week 52, mean (SD)” value (adults with GD3 [6]; baseline 54.4 (47.5) s) was 53.5 (43.1) s. For the same compound, the “time to complete Trail B minus Trail A at Week 52, mean” value (adults with GD3 [6]; baseline 99.3 s) was 61.7 s, the “time to complete TMT Trail B at Week 52, mean (SD)” value (adults with GD3 [6]; baseline 153.6 (149.4)) was 115.3 (76.8) seconds and the “patients with reduction in Trail B minus Trail A time” value (adults with GD3 [6]; baseline to Week 52) was 7 of 11. For the same compound, the “time to complete TMT Trail A, mean change” value (adults with GD3 [6]; baseline to Week 52, 95% CI: −21.0 to 19.4) was -0.8 s, the “time to complete Trail B minus Trail A, mean change” value (adults with GD3 [6]; baseline to Week 52, 95% CI: −88.1 to 13.0) was -37.5 s and the “time to complete TMT Trail B, mean change” value (adults with GD3 [6]; baseline to Week 52, 95% CI: −104.8 to 28.1) was -38.4 s. The “patients with reduction in TMT Trail B time” value (adults with GD3 [6]; baseline to Week 52, marked reduction) was 8 of 11, the “patients with reduction in TMT Trail A time” value (adults with GD3 [6]; baseline to Week 52, minor reduction) was 5 of 11 and the “ventricular volume increase, Patient 9” value (adults with GD3 [7]; [15]) was 9.6%. The “whole brain volume reduction, Patient 9” value (adults with GD3 [7]; [15]) was 1.57%, the “change in whole brain volume, Patient 9” value (adults with GD3 [7]; after 1 year, patient with low-to-undetectable venglustat exposure, baseline 882 951 mm^3) was −13894.8 mm^3 and the “MRI whole brain volume, Percentage change” value (adults with GD3 [7]; individual patients, baseline to Week 52) was −0.52% and 0.38% and 0.11% and −1.57% and −0.22% and −0.23% and 0.025% and 0.48% and 0.21%. For the same compound, the “regional brain volume change (mean atrophy ± SD), left cuneus” value (adults with GD3 [7]; vMRI Group A, Week 52) was 37.2 ± 46.2, the “regional brain volume change (mean atrophy ± SD), left entorhinal” value (adults with GD3 [7]; vMRI Group A, Week 52) was 34.5 ± 32.1 and the “regional brain volume change (mean atrophy ± SD), left lingual” value (adults with GD3 [7]; vMRI Group A, Week 52) was 50.1 ± 80.0. The “regional brain volume change (mean atrophy ± SD), left pericalcarine” value (adults with GD3 [7]; vMRI Group A, Week 52) was 18.5 ± 22.0, the “regional brain volume change (mean atrophy ± SD), left putamen” value (adults with GD3 [7]; vMRI Group A, Week 52) was 94.7 ± 78.7 and the “regional brain volume change (mean atrophy ± SD), right accumbens area” value (adults with GD3 [7]; vMRI Group A, Week 52) was 12.9 ± 9.6. The “regional brain volume change (mean atrophy ± SD), right amygdala” value (adults with GD3 [7]; vMRI Group A, Week 52) was 60.8 ± 74.9, the “regional brain volume change (mean atrophy ± SD), right postcentral” value (adults with GD3 [7]; vMRI Group A, Week 52) was 91.7 ± 100.0 and the “regional brain volume change (mean atrophy ± SD), right putamen” value (adults with GD3 [7]; vMRI Group A, Week 52) was 97.8 ± 100.8. The “ventricle volume change (mean ± SD)” value (adults with GD3 [7]; vMRI Group A, Week 52) was −438 ± 696.9, the “functional connectivity relative to baseline” value (adults with GD3 [8]; Weeks 26 and 52, patients with venglustat exposure (fMRI Group A)) was “stronger connectivity” and the “maximal increased correlation coefficient” value (adults with GD3 [8]; fMRI Group A (nine patients)) was 0.19 ± 0.16. The “lumbar spine bone mineral density category” value (adults with GD3 [9]; after 1 year, seven patients with data) was “five patients remained in the same bone density category”, the interstitial lung disease (adults with GD3 [9]; after 1 year, seven patients with detectable disease at baseline) was “four improved” and the “bone marrow burden scores” value (adults with GD3 [9]; during 1 year of treatment, 11 patients) was “remained in the same severity category in 10 patients”. For the same compound, the “haemoglobin concentrations, platelet counts, spleen and liver volumes” value (adults with GD3 [9]; throughout 1 year, reference range for healthy persons) was “remained in this range”, the “adverse event: acne” value (adults with GD3 [10]) was “two events in two patients” and the “adverse event: back pain” value (adults with GD3 [10]) was “nine events in five patients”. The “adverse event: diarrhoea” value (adults with GD3 [10]) was “two events in two patients”, the “adverse event: headache” value (adults with GD3 [10]) was “ten events in six patients” and the “adverse event: upper respiratory tract infection” value (adults with GD3 [10]) was “two events in two patients”. The “adverse event: vomiting” value (adults with GD3 [10]) was “two events in two patients”, the “severity of most adverse events” value (adults with GD3 [10]) was “mild or moderate, transient” and the “deaths and serious adverse events” value (adults with GD3 [10]; venglustat 15 mg once daily in combination with imiglucerase) was “no deaths, serious adverse events; also recorded: no deaths or serious adverse events”. The “discontinuation of study treatment” value (adults with GD3 [10]; [16]) was “no patient discontinued”, the “patients with at least one adverse event” value (adults with GD3 [10]; [16]) was 11 and the “mean plasma glucosylceramide reduction from baseline” value (plasma glucosylceramide; 15 mg once daily, Day 15, healthy volunteers) was 74.6%. For the same compound, the “safety and tolerability in healthy volunteers” value (plasma glucosylceramide; once-daily dosing of up to 15 mg) was “favourable safety and tolerability profile”, the “Emax (plasma glucosylceramide reduction)” value (plasma glucosylceramide; pharmacokinetic-pharmacodynamic modelling after repeated dosing) was 80% and the “metabolism by CYP3A” value (CYP3A) was “principally metabolized by the CYP3A cytochrome complex”. For the same compound, the “inhibition of glucosylceramide formation” value [11] was “potent and specific inhibitor”.
